# Measurements collected from several papers.
# Protocols differ between the studies behind these lines.
# Target: Vascular endothelial growth factor receptor 1 (FLT1, Homo sapiens, UniProt P17948)
Compound,test,conditions,remaining binding [%]
c1cncc(-c2cccc(Nc3nccc(NC4CCCCC4)n3)c2)c1,"binding, competition with immobilised ligand",10 µM,71
CN(CCCC(F)(F)F)c1nccc(-c2cnn3ncccc23)n1,binding,1 µM,100
O=C(Nc1c[nH]nc1C(=O)NC1CCNCC1)c1cc(F)cc(F)c1,"binding, competition with immobilised ligand",1 µM,63
C[C@H]1CCN(c2nccc(-c3cnn4ncccc34)n2)C1,binding,1 µM,100
Cc1cc(NC(=O)c2cccc(S(F)(F)(F)(F)F)c2)cc(-n2ccn3nc(-c4cccnc4)cc23)c1,"cell-free assay, competition with immobilised ligand",1 µM,100
CN(C)c1ncc(F)c(-c2cnn3ncccc23)n1,binding,1 µM,100
O=C(NCCCN1CCOCC1)c1ccc(Nc2ncc(Cl)c(-c3ccc(Cl)s3)n2)cc1,"binding, competition with immobilised ligand",1 µM,5.7
CN(C(=O)c1ccccc1)c1cc(N(C)c2ccc3c(c2)CCc2ccc(C(=O)NCCN4CCOCC4)cc2C3=O)ccc1F,"cell-free assay, competition with immobilised ligand",1 µM,85
O=C(c1ccc(Nc2nccc(-c3cc4ccccc4s3)n2)cc1)N1CCC(N2CCCC2)CC1,"binding, competition with immobilised ligand",1 µM,46
N[C@@H]1CCN(c2nccc(-c3cnn4ncccc34)n2)C1,binding,1 µM,100
O=C(c1ccc(Nc2ncc(Cl)c(-c3cc4ccccc4s3)n2)cc1)N1CCC(N2CCCC2)CC1,"binding, competition with immobilised ligand",1 µM,6.2
CCN1CCN(Cc2ccc(C(=O)Nc3ccc(C)c(Oc4ccc5c(c4)CC(=O)N5)c3)cc2C(F)(F)F)CC1,"binding, competition with immobilised ligand",1 µM,63
COc1cnc(Nc2cccc(S(N)(=O)=O)c2)nc1N1CCN(c2ccccc2)C(=O)C1,"binding, competition with immobilised ligand",1 µM,98
COc1ccnn2ncc(-c3ccnc(N(C)C)n3)c12,binding,1 µM,100
CN([C@@H]1CCc2c(CC(=O)O)c3cc(S(C)(=O)=O)ccc3n2C1)S(=O)(=O)c1ccc(F)cc1,"cell-free assay, competition with immobilised ligand",1 µM,88
C[C@@H](c1ccc(-n2cnc3c(N)ncnc32)cc1)N1CCc2nn(C)c(Cc3ccccc3)c2C1=O,"binding, competition with immobilised ligand",0.1 µM,81
CS(=O)(=O)c1cc(C2(NC(=O)c3cncc4c3cnn4-c3ccc(F)cc3)CC2)ccn1,"cell-free assay, competition with immobilised ligand",1 µM,100
c1cnn2ncc(-c3ccnc(N4CCC45COC5)n3)c2c1,binding,1 µM,87
Cc1nc(N2CC[C@@H](O)C2)ncc1-c1cc(C(F)(F)F)cc2[nH]ncc12,"cell-free assay, competition with immobilised ligand",1 µM,100
CN(c1nccc(-c2cnn3ncccc23)n1)C1CC1,binding,1 µM,100
CC1=C(C#N)[C@@H](c2ccc3[nH]nc(C)c3c2)C(C#N)=C(c2ccc(Cl)cc2)N1,"cell-free assay, competition with immobilised ligand",1 µM,100
CCN(CC)CCCCNc1ncc2cc(-c3cc(OC)cc(OC)c3)c(NC(=O)NC(C)(C)C)nc2n1,"cell-free assay, competition with immobilised ligand",1 µM,8
